# From article PMC8769552 (Science Advances, 2022)
# Experiments:
# HeLa cells = assay: Histone lactylation and acetylation in HeLa cells after inhibitor treatment; assay type: cell-based, human; conditions: 5-hour treatment, TMP195 5 μM, NAM 10 mM; for global histone lactylation levels: sodium butyrate 2 mM, TSA 1 μM, apicidin 1 μM
# In short: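 HeLa cells treated 5 h with pan-HDAC inhibitors (2 mM or 1 μM), HDAC1–3-selective inhibitor (1 μM), class IIa-selective inhibitor (5 μM) or pan-sirtuin inhibitor (10 mM). Histone lactylation and acetylation by Western blot: blocked in 3% BSA/TBST 1 h at RT, primary antibody overnight at 4°C, LI-COR secondary 1:10,000 for 1 h, Odyssey imaging.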
# [1] = test system: HEK293T whole-cell lysates; assay: Fluorogenic lysate deacylase assay; assay type: biochemical, human; conditions: 37°C, 60 min; for conversion of AMC substrate by whole-cell lysate: substrate 50 μM, lysate 30 μg per well, NAD+ 500 μM, tris buffer, n = 4
# HDAC3 = assay type: biochemical, human; conditions: acid-extracted histones from HeLa cells, recombinant HDAC3
# In short: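 Histones acid-extracted from HeLa cells (hypotonic sucrose/Triton wash, no-salt EDTA/EGTA step, 0.2 M H2SO4 overnight at 4°C, 20% TCA precipitation). 20 μg histones incubated with 0.2 μg recombinant human HDAC at 37°C for 1 or 4 h in tris buffer (50 mM tris/Cl, 137 mM NaCl, 2.7 mM KCl, 1 mM MgCl2, pH 8). Stopped by boiling 5 min in loading buffer; Western blot readout.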
# HDAC1–3 = assay: Fluorogenic substrate screening assay; assay type: biochemical, human; conditions: substrate 50 μM, HDACs 50 nM, tris buffer, 37°C, 60 min; n = 2
# HDAC2 = assay: Fluorogenic Michaelis-Menten assay; assay type: biochemical, human; conditions: K(D-la) versus K(L-la), Ac-LGK-AMC; stated for HDAC1/2
# HDAC3/NCoR2 = HDAC3/NCoR2 (Homo sapiens, UniProt O15379+Q9Y618); assay: Fluorogenic Michaelis-Menten assay; assay type: biochemical; conditions: K(D-la) versus K(L-la), Ac-LGK-AMC
# Chain of HDAC3/NCoR2 (O15379 whole entry): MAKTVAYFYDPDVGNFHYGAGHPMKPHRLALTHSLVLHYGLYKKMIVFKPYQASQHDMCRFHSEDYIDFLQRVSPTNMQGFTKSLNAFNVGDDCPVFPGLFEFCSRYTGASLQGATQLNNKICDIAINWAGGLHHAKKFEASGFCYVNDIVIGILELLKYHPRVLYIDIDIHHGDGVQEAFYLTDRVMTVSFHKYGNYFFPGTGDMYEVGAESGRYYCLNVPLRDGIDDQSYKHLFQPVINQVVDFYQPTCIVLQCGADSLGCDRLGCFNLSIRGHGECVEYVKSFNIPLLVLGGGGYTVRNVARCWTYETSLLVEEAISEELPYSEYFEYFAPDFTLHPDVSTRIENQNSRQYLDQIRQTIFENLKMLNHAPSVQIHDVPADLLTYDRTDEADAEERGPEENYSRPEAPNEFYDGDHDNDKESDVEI
# Chain of HDAC3/NCoR2 (Q9Y618 389-480 partner limits assumed): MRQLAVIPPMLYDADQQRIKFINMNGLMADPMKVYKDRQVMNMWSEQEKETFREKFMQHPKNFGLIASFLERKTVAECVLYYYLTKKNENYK
# HDAC1 = HDAC1 (Homo sapiens, UniProt Q13547); assay: Fluorogenic Michaelis-Menten assay; assay type: biochemical; conditions: K(D-la) versus K(L-la), Ac-LGK-AMC; stated for HDAC1/2
# Chain of HDAC1 (Q13547 whole entry): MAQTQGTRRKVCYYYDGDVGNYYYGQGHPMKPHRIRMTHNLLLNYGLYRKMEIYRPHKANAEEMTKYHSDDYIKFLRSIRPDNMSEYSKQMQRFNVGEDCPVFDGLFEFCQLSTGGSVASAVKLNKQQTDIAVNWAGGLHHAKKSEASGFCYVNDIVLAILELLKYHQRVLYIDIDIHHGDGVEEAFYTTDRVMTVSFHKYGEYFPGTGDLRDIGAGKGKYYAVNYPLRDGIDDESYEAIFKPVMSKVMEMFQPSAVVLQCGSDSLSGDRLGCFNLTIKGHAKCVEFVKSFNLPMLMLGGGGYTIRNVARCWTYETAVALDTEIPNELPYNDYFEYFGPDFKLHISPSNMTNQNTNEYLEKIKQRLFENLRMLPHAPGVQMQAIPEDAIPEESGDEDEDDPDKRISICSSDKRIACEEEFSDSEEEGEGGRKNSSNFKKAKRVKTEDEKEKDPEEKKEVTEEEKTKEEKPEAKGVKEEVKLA
compound,measurement,setting,value
"NC(=O)c1cccnc1 [NAM, nicotinamide]",histone Kac levels,HeLa cells,does not affect histone Kac levels
same,global histone lactylation levels,HeLa cells,failed to affect histone lactylation levels substantially
same,effect of inhibitor on lysate deacylation of 1a–c,"[1]; NAM 10 mM, substrates 50 μM",did not substantially change the outcome of the deacylation events
CC(C)(CNC(=O)c1cccc(-c2noc(C(F)(F)F)n2)c1)c1coc(-c2ccccc2)n1 [TMP195],histone Kac levels,HeLa cells,lack of effect
same,global histone lactylation levels,HeLa cells,failed to affect histone lactylation levels substantially
"CC(/C=C/C(=O)NO)=C\[C@@H](C)C(=O)c1ccc(N(C)C)cc1 [TSA, trichostatin A]",inhibition of HDAC3-mediated decrease of global histone lactylation,HDAC3,could be inhibited
same,global histone lactylation levels,HeLa cells,increased global histone lactylation levels
CCC(=O)CCCCC[C@@H]1NC(=O)[C@H]2CCCCN2C(=O)[C@H]([C@@H](C)CC)NC(=O)[C@H](Cc2cn(OC)c3ccccc23)NC1=O [apicidin],inhibition of HDAC3-mediated decrease of global histone lactylation,HDAC3,could be inhibited
same,global histone lactylation levels,HeLa cells,enhanced lactylation
CCCC(=O)[O-].[Na+] [sodium butyrate],global histone lactylation levels,HeLa cells,increased global histone lactylation levels
Ac-Ala-Pro-Arg-Lys(D-La)-AMC [1c],conversion of AMC substrate by whole-cell lysate,[1],converted to a larger extent than its K(L-la) counterpart
Ac-Ala-Pro-Arg-Lys(L-La)-AMC [1b],conversion of AMC substrate by whole-cell lysate,[1],"able to remove the lactyl modifications, albeit to a lower extent than the corresponding Kac modification"
Ac-Gln-Pro-Lys-Lys(L-La)-AMC [4b],deacylase activity (AMC release),HDAC1–3,measurable activity
Ac-Leu-Gly-Lys(D-La)-AMC [2c],fold higher kcat/KM for 2c than for 2b,HDAC2,> 6 fold
same,fold higher kcat/KM for 2c than for 2b,HDAC3/NCoR2,3.5 fold
same,fold higher kcat/KM for 2c than for 2b,HDAC1,> 6 fold
